Measurements as given in ChEMBL document CHEMBL1155278, “3,4-Diaryl-isoxazoles and -imidazoles as potent dual inhibitors of p38alpha mitogen activated protein kinase and casein kinase 1delta” (J Med Chem, 2009).

Tests used:
[1] = biological target: Tyrosine-protein kinase Yes (Homo sapiens) (UniProt P07947); experiment: Inhibition of YES1 assessed as residual activity at 0.1 uM by Cherenkov counting relative to control in presence of 20 uM ATP
Procedure, shortened: (§1)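 Single-concentration screen at 0.1 μM in a 76-kinase panel. ATP for each kinase was set near its Km for ATP. Residual activity is given as a percentage of control assays without compound, mean of n = 3 ± SD.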

[2] = biological target: Ephrin type-B receptor 3 (Homo sapiens) (UniProt P54753); experiment: Inhibition of EPHB3 assessed as residual activity at 0.1 uM by Cherenkov counting relative to control
Chain of Ephrin type-B receptor 3 (Homo sapiens) (P54753 whole entry): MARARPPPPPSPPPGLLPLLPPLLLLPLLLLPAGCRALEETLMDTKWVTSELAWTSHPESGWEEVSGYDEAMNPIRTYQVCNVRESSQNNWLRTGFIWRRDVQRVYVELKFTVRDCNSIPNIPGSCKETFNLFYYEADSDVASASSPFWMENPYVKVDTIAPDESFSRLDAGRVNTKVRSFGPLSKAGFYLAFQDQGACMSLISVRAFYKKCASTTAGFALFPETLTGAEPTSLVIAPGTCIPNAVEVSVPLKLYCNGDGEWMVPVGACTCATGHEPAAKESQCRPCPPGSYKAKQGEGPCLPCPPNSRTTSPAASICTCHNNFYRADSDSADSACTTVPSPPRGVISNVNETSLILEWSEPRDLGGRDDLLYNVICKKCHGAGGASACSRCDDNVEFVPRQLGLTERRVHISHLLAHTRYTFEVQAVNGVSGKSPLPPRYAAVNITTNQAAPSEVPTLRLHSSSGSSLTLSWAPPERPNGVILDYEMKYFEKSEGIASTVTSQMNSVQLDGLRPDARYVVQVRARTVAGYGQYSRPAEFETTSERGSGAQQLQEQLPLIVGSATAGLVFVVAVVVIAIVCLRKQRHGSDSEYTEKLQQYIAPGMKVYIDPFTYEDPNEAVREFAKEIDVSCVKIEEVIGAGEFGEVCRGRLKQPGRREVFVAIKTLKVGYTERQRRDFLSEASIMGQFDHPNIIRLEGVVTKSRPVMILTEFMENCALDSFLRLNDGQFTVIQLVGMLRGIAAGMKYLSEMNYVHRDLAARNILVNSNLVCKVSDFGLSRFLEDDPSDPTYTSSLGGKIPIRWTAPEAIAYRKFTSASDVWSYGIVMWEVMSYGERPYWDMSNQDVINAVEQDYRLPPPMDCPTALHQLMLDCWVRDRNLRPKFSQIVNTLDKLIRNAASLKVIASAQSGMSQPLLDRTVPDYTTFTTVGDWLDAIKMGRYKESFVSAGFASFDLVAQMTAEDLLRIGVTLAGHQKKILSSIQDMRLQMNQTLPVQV
Procedure, shortened: (§2)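 Single-concentration screen at 0.1 µM across a panel of 76 protein kinases. Each kinase was run at an ATP concentration approximating its ATP Km. Results are % mean residual activity versus control assays without compound (n = 3 ± SD).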

[3] = biological target: Casein kinase I isoform delta (Rattus norvegicus, UniProt Q06486); experiment: Inhibition of GST-fused rat CK1delta by Cherenkov counting in presence of 20 uM ATP
Chain of Casein kinase I isoform delta (Q06486 whole entry, the tested form may be a part, canonical isoform): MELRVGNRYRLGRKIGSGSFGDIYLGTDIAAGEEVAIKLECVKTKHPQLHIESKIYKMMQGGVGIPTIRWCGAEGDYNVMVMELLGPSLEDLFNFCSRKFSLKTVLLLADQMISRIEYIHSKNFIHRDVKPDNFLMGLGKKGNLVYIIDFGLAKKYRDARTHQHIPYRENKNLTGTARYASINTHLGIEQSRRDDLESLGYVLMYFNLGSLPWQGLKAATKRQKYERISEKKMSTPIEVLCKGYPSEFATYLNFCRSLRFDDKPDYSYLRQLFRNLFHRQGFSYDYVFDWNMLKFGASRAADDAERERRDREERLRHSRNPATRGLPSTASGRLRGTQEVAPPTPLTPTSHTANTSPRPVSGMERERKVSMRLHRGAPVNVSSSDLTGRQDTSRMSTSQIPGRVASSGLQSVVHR

[4] = biological target: Dual specificity mitogen-activated protein kinase kinase 1 (Homo sapiens) (UniProt Q02750); experiment: Inhibition of MKK1 assessed as residual activity at 0.1 uM by Cherenkov counting relative to control in presence of 5 uM ATP
Chain of Dual specificity mitogen-activated protein kinase kinase 1 (Homo sapiens) (Q02750 whole entry): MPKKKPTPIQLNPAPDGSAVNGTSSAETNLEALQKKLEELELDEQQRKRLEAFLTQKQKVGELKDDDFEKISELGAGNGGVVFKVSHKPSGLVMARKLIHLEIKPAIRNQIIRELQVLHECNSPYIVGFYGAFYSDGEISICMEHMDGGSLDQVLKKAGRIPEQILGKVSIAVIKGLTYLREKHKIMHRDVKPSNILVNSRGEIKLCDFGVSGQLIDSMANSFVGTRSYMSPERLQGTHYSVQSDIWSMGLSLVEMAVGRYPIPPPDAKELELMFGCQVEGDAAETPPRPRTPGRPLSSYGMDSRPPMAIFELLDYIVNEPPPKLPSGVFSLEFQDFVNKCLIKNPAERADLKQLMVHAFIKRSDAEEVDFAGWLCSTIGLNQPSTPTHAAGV
Procedure, shortened: (§3)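 Single-concentration selectivity screen at 0.1 μM against a panel of 76 protein kinases. Each kinase was run at an ATP level approximating its Km for ATP. Output is mean residual activity as % of the control assay without compound, n = 3 ± SD.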

[5] = biological target: Mitogen-activated protein kinase 13 (Homo sapiens) (UniProt O15264); experiment: Inhibition of p38delta assessed as residual activity at 0.1 uM by Cherenkov counting relative to control; procedure, shortened: as §1
Chain of Mitogen-activated protein kinase 13 (Homo sapiens) (O15264 whole entry): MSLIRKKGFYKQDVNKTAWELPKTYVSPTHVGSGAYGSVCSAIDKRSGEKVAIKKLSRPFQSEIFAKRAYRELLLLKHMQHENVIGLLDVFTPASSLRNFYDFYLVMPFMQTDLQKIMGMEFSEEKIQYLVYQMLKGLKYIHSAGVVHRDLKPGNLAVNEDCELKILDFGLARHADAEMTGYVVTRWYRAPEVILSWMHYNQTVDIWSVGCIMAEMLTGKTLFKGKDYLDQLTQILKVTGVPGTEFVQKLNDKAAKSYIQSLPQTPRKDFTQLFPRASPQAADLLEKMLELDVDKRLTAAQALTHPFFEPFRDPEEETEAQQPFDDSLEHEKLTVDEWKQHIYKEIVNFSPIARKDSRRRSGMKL

[6] = biological target: Serine/threonine-protein kinase PLK1 (Homo sapiens) (UniProt P53350); experiment: Inhibition of PLK1 assessed as residual activity at 0.1 uM by Cherenkov counting relative to control in presence of 5 uM ATP; procedure, shortened: as §1
Chain of Serine/threonine-protein kinase PLK1 (Homo sapiens) (P53350 whole entry): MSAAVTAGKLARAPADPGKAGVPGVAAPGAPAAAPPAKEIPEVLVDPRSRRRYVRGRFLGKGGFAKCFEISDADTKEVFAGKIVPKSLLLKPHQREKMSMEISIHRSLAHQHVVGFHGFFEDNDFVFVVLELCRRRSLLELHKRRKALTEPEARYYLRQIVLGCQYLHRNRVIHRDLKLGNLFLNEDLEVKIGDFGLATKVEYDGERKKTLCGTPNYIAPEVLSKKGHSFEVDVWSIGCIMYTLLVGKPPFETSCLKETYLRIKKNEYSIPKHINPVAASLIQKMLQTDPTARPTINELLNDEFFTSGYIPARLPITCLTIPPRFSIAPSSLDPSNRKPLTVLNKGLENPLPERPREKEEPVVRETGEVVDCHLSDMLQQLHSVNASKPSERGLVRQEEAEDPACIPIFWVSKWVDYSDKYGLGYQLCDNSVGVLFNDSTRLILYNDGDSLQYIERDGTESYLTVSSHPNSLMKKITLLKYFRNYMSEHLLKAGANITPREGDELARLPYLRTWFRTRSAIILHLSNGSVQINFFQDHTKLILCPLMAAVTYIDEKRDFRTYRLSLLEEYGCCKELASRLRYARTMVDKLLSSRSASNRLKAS

[7] = Inhibition of CK2 assessed as residual activity at 0.1 uM by Cherenkov counting relative to control in presence of 5 uM ATP; procedure, shortened: as §2
[8] = biological target: Serine/threonine-protein kinase pim-2 (Homo sapiens) (UniProt Q9P1W9); experiment: Inhibition of PIM2 assessed as residual activity at 0.1 uM by Cherenkov counting relative to control in presence of 5 uM ATP; procedure, shortened: as §3
Chain of Serine/threonine-protein kinase pim-2 (Homo sapiens) (Q9P1W9 whole entry, looked up): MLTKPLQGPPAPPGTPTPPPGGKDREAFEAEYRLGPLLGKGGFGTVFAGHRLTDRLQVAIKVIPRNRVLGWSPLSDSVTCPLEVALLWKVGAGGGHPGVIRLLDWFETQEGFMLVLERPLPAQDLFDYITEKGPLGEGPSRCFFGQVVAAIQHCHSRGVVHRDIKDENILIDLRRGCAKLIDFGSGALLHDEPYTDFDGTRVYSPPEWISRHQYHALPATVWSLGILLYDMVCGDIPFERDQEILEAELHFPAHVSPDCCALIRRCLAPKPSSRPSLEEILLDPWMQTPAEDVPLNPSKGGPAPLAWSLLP

[9] = biological target: SRSF protein kinase 1 (Homo sapiens) (UniProt Q96SB4); experiment: Inhibition of SRPK1 assessed as residual activity at 0.1 uM by Cherenkov counting relative to control in presence of 50 uM ATP; procedure, shortened: as §1
[10] = biological target: Ephrin type-A receptor 2 (Homo sapiens) (UniProt P29317); experiment: Inhibition of EPHA2 assessed as residual activity at 0.1 uM by Cherenkov counting relative to control in presence of 50 uM ATP; procedure, shortened: as §2
[11] = biological target: MAP kinase-interacting serine/threonine-protein kinase 1 (Homo sapiens) (UniProt Q9BUB5); experiment: Inhibition of MNK1 assessed as residual activity at 10 uM by Cherenkov counting relative to control in presence of 50 uM ATP
Chain of MAP kinase-interacting serine/threonine-protein kinase 1 (Homo sapiens) (Q9BUB5 whole entry, looked up): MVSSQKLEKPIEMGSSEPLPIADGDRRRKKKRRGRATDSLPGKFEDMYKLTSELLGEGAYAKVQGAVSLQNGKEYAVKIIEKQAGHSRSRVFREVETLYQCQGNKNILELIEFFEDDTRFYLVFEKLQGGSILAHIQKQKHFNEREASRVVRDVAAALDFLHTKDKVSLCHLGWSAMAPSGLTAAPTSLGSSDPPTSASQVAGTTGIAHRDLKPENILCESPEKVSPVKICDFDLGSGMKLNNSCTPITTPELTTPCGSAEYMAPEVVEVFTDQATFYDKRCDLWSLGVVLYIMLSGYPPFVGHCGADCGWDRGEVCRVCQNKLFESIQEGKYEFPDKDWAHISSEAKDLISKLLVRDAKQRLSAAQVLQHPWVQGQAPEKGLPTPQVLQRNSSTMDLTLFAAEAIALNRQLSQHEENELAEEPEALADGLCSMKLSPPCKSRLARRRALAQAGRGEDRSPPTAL

[12] = biological target: MAP kinase-activated protein kinase 3 (Homo sapiens) (UniProt Q16644); experiment: Inhibition of MAPKAPK3 assessed as residual activity at 10 uM by Cherenkov counting relative to control
Chain of MAP kinase-activated protein kinase 3 (Homo sapiens) (Q16644 whole entry, looked up): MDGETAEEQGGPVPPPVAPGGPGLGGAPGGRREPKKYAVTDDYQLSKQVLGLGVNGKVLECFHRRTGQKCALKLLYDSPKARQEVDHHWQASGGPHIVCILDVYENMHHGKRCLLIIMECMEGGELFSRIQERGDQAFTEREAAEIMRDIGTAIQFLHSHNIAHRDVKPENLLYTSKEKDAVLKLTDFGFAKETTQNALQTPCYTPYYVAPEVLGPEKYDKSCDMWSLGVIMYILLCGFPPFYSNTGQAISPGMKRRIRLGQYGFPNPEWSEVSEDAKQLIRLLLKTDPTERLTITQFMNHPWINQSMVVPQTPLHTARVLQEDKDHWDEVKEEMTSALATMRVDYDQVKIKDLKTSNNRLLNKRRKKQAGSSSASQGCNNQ

[13] = biological target: Calcium/calmodulin-dependent protein kinase type 1 (Homo sapiens) (UniProt Q14012); experiment: Inhibition of CAMK1 assessed as residual activity at 10 uM by Cherenkov counting relative to control in presence of 50 uM ATP
Chain of Calcium/calmodulin-dependent protein kinase type 1 (Homo sapiens) (Q14012 whole entry, looked up): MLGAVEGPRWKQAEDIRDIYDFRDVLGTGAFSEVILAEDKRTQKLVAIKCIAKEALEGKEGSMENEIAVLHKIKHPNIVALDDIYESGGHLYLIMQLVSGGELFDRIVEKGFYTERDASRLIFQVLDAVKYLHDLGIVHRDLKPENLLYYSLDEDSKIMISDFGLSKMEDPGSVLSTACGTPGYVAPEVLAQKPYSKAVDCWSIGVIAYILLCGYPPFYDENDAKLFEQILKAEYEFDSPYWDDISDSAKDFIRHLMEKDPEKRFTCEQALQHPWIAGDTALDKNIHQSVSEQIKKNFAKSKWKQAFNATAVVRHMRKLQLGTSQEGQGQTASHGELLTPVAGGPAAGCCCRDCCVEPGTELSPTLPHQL
Procedure, shortened: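 Single-point profiling at 10 µM in a panel of 78 protein kinases. Kinase activity is expressed as a percentage relative to control assays without compound.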

[14] = biological target: MAP/microtubule affinity-regulating kinase 3 (Homo sapiens) (UniProt P27448); experiment: Inhibition of MARK3 assessed as residual activity at 10 uM by Cherenkov counting relative to control in presence of 5 uM ATP
[15] = biological target: Serine/threonine-protein kinase Nek6 (Homo sapiens) (UniProt Q9HC98); experiment: Inhibition of NEK6 assessed as residual activity at 10 uM by Cherenkov counting relative to control in presence of 50 uM ATP
Chain of Serine/threonine-protein kinase Nek6 (Homo sapiens) (Q9HC98 whole entry): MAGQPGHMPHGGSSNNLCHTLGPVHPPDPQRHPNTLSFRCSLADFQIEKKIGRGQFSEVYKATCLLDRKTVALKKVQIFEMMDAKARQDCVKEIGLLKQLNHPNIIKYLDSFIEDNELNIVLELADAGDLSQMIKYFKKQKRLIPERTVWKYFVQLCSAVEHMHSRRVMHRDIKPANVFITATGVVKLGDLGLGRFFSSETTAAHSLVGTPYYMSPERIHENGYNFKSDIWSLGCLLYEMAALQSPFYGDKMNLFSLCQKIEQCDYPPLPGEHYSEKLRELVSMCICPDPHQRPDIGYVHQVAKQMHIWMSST

[16] = biological target: Serine/threonine-protein kinase Nek7 (Homo sapiens) (UniProt Q8TDX7); experiment: Inhibition of NEK7 assessed as residual activity at 10 uM by Cherenkov counting relative to control
Chain of Serine/threonine-protein kinase Nek7 (Homo sapiens) (Q8TDX7 whole entry, looked up): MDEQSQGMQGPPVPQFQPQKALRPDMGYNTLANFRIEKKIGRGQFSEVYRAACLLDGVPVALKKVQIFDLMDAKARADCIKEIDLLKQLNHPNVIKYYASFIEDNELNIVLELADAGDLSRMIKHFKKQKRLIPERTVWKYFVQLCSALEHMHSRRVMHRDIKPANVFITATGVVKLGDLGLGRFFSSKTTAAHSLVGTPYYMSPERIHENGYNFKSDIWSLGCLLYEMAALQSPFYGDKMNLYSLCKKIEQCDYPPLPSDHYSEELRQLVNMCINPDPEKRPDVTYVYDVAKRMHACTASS

[17] = biological target: Serine/threonine-protein kinase pim-2 (Homo sapiens) (UniProt Q9P1W9); experiment: Inhibition of PIM2 assessed as residual activity at 10 uM by Cherenkov counting relative to control in presence of 5 uM ATP
[18] = biological target: T1, Inhibitor of nuclear factor kappa-B kinase subunit epsilon (Homo sapiens) (UniProt Q14164); experiment: Inhibition of IKKepsilon assessed as residual activity at 10 uM by Cherenkov counting relative to control in presence of 50 uM ATP
T1 sequence (whole entry): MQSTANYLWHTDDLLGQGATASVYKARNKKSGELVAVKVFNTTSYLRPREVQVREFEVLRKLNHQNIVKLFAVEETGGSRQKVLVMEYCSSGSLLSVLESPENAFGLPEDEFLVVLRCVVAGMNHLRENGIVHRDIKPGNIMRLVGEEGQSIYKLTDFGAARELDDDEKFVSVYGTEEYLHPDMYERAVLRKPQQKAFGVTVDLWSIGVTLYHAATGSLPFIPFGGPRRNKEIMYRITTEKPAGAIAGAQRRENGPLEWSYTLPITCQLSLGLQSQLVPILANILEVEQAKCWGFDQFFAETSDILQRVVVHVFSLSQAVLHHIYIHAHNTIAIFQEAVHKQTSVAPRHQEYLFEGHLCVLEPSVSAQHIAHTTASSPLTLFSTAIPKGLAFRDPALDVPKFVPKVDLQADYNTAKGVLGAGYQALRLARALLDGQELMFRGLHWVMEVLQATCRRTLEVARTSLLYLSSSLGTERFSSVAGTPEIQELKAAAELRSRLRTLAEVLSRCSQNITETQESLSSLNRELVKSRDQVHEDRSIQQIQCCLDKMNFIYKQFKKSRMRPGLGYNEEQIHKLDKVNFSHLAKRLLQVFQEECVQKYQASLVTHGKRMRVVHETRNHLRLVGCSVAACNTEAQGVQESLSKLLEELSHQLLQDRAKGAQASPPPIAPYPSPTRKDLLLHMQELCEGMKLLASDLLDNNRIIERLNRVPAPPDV

Activity [1] | Activity [2] | IC50 [3] | Activity [4] | Activity [5] | Activity [6] | Activity [7] | Activity [8] | Activity [9] | Activity [10] | Activity [11] | Activity [12] | Activity [13] | Activity [14] | Activity [15] | Activity [16] | Activity [17] | Activity [18] | Compound
14% | 95% | 11 nM | 18% | 100% | 110% | 122% | 101% | 97% | 95% | – | – | – | – | – | – | – | – | COc1ccc(/C=C/C(=O)Nc2cc(-c3[nH]c([S+](C)[O-])nc3-c3ccc(F)cc3)ccn2)c(OC)c1 (configuration not stated)
– | – | – | – | – | – | – | – | – | – | 89% | 113% | 76% | 92% | 108% | 100% | 96% | 71% | CC(C)c1noc(-c2ccc(F)cc2)c1-c1ccncc1
– | – | 230 nM | – | – | – | – | – | – | – | 96% | 104% | 75% | 95% | 112% | 104% | 105% | 81% | CC(C)c1onc(-c2ccc(F)cc2)c1-c1ccncc1
24% | 94% | 5 nM | 27% | 90% | 97% | 115% | 87% | 91% | 97% | – | – | – | – | – | – | – | – | COc1ccc(/C=C/C(=O)Nc2cc(-c3[nH]c(SC)nc3-c3ccc(F)cc3)ccn2)c(OC)c1
